Compound activity from PubChem.
EBNA-1 inh = EBNA-1 DNA-binding inhibitors, primary screen, biochemical, fluorescence polarization; 300,000 tested, 0.34% active; inhibition, % at 14.8 µM; in the data active = inhibition above about 28%
HNF4A DNA FP = change in binding of human HNF4A to DNA, primary screen, biochemical, fluorescence polarization, FITC-DNA. Hepatocyte nuclear factor 4-alpha (Homo sapiens), P41235. 1 h. activity change, % at 10 µM. 360,000 tested, 0.3% active. AID 1224865, 2016; in the data active = activity change above about 30%, passing the limit was not always enough
CSN deneddyl inh = inhibitors of CSN-mediated cullin deneddylation, primary screen, biochemical, fluorescence polarization, uHTS. inhibition, % at 12.5 µM. Purified CSN, SCF-Nedd8-OG deneddylation. 360,000 tested, 0.38% active;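 active = pattern-corrected inhibition above about 35%, with an unprinted fluorescence ratio check between 0.5 and 1.5, limit read from the data, passing the limit was not always enough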;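 note: 0% = enzyme with substrate and 100% = substrate without enzyme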
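Schedule: reaction 90 min, room temperature / Assay system: HEK293T-derived human Csn5 enzyme / Input: Csn5 at 0.24 nM final / Measure: inhibition of Csn5 cleavage, % / Control set: substrate-only high control, full reaction low control / Technique: fluorescence polarization of the substrate / Buffer or medium: Tris/NaCl/DTT buffer, pH 7.5 / Reagent: SCFSkp2-Nedd8OG substrate at 10 nM final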
A1 inh = caspase 3/7 activation in MEF A1-2A-BIM cells, primary screen, A1 inhibitor project, cell-based, luminescence, HTS | caspase activation, % (test concentration not listed) | Caspase-Glo 3/7 luminescence, 3 h; percent of clofoctol response, vehicle zero | 330,000 tested, 0.066% active | AID 2462, 2010;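 active = over half of replicate activation scores above 10%, or exactly half above 10 with the replicate mean above 10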
ZTA counter = ZTA (EBV) inhibition in EBNA-1 counter-screen. 320,000 tested, 0.15% active. inhibition, % at 11 µM. AID 2234. P03206. ZTA-DNA binding, fluorescence polarization; in the data active = inhibition above about 33%
Target sequence (P03206 whole entry, looked up): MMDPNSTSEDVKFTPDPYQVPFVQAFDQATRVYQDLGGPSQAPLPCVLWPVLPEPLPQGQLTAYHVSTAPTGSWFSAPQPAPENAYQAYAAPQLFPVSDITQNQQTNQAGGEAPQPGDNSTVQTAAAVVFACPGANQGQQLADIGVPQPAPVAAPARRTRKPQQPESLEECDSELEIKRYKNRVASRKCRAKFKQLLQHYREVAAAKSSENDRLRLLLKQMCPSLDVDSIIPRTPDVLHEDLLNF
LANA-H2A inh = blockers of LANA interaction with H2A/H2B – biochemical, FP readout, HTS, primary screen; Protein LANA1 (Human herpesvirus 8 type P (isolate GK18)), Q9QR71; cell-free LANA-H2A/H2B peptide, fluorescence polarization; inhibition, % (no concentration beside the values); 320,000 tested, 0.6% active; AID 2629, 2010; in the data active = inhibition mostly above about 10%, no sharp cut-off; inactive = mostly below about 6.7%
* hit, by the source's call; ! = a repeat was not active. Sampled rows, rich in hits. Any-hit rate of the full collection: about 1.5%.

What do the screens show for `CSC(=NC#N)N1CCN(c2ccccn2)CC1`?
EBNA-1 inh: -9; HNF4A DNA FP: 1; CSN deneddyl inh: -7; A1 inh: 0; ZTA counter: -9; LANA-H2A inh: 30*

How did NC(=O)Cn1c(=O)n(CCC(=O)NCCSCc2ccccc2)c(=O)c2ccccc21 do in these assays?
EBNA-1 inh: 10; HNF4A DNA FP: -5; CSN deneddyl inh: 3; A1 inh: 0; ZTA counter: 15; LANA-H2A inh: 0

Results for CC(=O)N1CCc2cc(S(=O)(=O)C(C)CC(=O)NCc3ccco3)ccc21 (stereo not drawn) ?
HNF4A DNA FP: -2; CSN deneddyl inh: -3

How did CCn1cc(C=C2C(=O)c3ccccc3C2=O)c2ccccc21 do in these assays?
HNF4A DNA FP: 36*; CSN deneddyl inh: -26

Results for COc1ccccc1C(=O)NCCC(=O)NCC1COc2ccccc2O1 (stereo not drawn) ?
HNF4A DNA FP: 0; CSN deneddyl inh: 4; A1 inh: 1; ZTA counter: -8; LANA-H2A inh: 23*

How did COc1cc(/C=C/C(=O)c2c(O)ccc3c(C)cc(=O)oc23)ccc1O do in these assays?
EBNA-1 inh: 4; HNF4A DNA FP: -1; CSN deneddyl inh: -4; A1 inh: 0; ZTA counter: -9; LANA-H2A inh: -4

Results for CCCCCCCC(=O)OCC(O)CO (stereo not drawn) ?
EBNA-1 inh: 7; HNF4A DNA FP: 2; CSN deneddyl inh: -2; A1 inh: 1; ZTA counter: 12; LANA-H2A inh: 1

Results for CN1[C@@H]2CC(OC(=O)[C@H](CO)c3ccccc3)C[C@H]1[C@@H]1O[C@@H]12 (stereo partly drawn) ?
CSN deneddyl inh: -3; A1 inh: 0; ZTA counter: -3; LANA-H2A inh: 27*!

Results for Cc1cc(Oc2ccc(N)cn2)cc(C)c1Cl ?
EBNA-1 inh: 6; HNF4A DNA FP: 3; CSN deneddyl inh: 8; A1 inh: 0; ZTA counter: -5; LANA-H2A inh: -2

What do the screens show for `COCCNC(=S)N1CCc2cc(OC)c(OC)cc2C1c1cccs1` (stereo not drawn)?
EBNA-1 inh: 5; HNF4A DNA FP: -2; CSN deneddyl inh: 6; A1 inh: 0; ZTA counter: 12; LANA-H2A inh: 4

Results for O=C(NCCc1ccc(Cl)cc1)c1cnccn1 ?
EBNA-1 inh: -5; HNF4A DNA FP: -2; CSN deneddyl inh: 2; A1 inh: 0; ZTA counter: -8; LANA-H2A inh: active

How did Cc1ccc(Cl)cc1-n1c(=O)cc(N2CCN(C(=O)c3ccco3)CC2)[nH]c1=O do in these assays?
EBNA-1 inh: -2; HNF4A DNA FP: 7; CSN deneddyl inh: 0; A1 inh: 0; ZTA counter: 12; LANA-H2A inh: 1

Results for CC(C)CCOP(=O)(c1ccc(N(C)C)cc1)C(O)c1ccc(Cl)cc1Cl (stereo not drawn) ?
EBNA-1 inh: 12; HNF4A DNA FP: 3; CSN deneddyl inh: 0; A1 inh: 1; ZTA counter: 5; LANA-H2A inh: 1

Results for O=S(=O)(O)Sc1ccccc1 ?
HNF4A DNA FP: 2; CSN deneddyl inh: 3

What do the screens show for `COC(=O)[C@]1(C)N[C@H](CN(C)C(=O)Nc2ccc(Cl)cc2)[C@@H]2C(=O)N(Cc3ccccc3)C(=O)[C@@H]21`?
HNF4A DNA FP: 0; CSN deneddyl inh: -3; A1 inh: -1; LANA-H2A inh: active

Results for Cc1cc(C)c(C)c(S(=O)(=O)N2CCN(C(=O)c3ccccc3OCc3c(C)noc3C)CC2)c1C ?
HNF4A DNA FP: 4; CSN deneddyl inh: -2; A1 inh: 0; ZTA counter: 14; LANA-H2A inh: 1

How did Cc1cc(=O)oc2cc(OCC(=O)N/N=C/c3ccccc3O)ccc12 do in these assays?
EBNA-1 inh: 3; HNF4A DNA FP: 2; CSN deneddyl inh: 106*; A1 inh: -1; ZTA counter: 8; LANA-H2A inh: 9
